# Experimental data published in ChEMBL document CHEMBL1129681, “Synthesis, absolute configuration, and biological profile of the enantiomers of trans-[2-(2,6-dimethoxyphenoxy)ethyl] [(3-p-tolyl-2,3-dihydro-1,4-benzodioxin-2-yl)methyl]amine (mephendioxan), a potent competitive alpha 1A-adrenoreceptor antagonist” (J Med Chem, 1996).
# Assays:
# [1] = biological target: T1, 5-hydroxytryptamine receptor 1A (Rattus norvegicus, UniProt P19327); experiment: Binding affinity towards 5-hydroxytryptamine 1A receptor in rat hypocampus membrane using [3H]8-OH-DPAT as radioligand; assay type: cell membranes
# T1 sequence (P19327 whole entry): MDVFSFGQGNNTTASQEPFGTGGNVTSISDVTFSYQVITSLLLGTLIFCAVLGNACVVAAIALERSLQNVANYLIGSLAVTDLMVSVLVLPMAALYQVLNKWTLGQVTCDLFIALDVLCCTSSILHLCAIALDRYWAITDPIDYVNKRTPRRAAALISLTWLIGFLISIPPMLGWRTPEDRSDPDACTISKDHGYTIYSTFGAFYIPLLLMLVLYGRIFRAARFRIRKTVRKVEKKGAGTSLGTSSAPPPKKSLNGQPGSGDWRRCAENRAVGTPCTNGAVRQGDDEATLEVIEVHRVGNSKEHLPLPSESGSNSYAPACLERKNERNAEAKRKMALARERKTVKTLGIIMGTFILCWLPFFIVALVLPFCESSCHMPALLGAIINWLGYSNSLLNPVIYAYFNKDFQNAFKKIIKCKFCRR
# How it was run: (§1)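 Rat brain membranes (native receptors): cerebral cortex for α1 with [3H]prazosin (79.2 Ci/mmol) and α2 with [3H]rauwolscine (80.5 Ci/mmol); hippocampus for 5-HT1A with [3H]8-OH-DPAT (162.9 Ci/mmol); striatum for D2 with [3H]spiperone (17.7 Ci/mmol). Radioligand competition by test drug; mean ± SE of at least three separate experiments in triplicate.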
# [2] = biological target: T2, Adrenergic receptor alpha-1 (Rattus norvegicus, UniProt P15823+P23944+P43140); experiment: pA2 values was evaluated against Alpha-1 adrenergic receptor in the isolated Rat Vas Deferens; assay type: functional, tissue-based
# T2 sequence (P15823 whole entry): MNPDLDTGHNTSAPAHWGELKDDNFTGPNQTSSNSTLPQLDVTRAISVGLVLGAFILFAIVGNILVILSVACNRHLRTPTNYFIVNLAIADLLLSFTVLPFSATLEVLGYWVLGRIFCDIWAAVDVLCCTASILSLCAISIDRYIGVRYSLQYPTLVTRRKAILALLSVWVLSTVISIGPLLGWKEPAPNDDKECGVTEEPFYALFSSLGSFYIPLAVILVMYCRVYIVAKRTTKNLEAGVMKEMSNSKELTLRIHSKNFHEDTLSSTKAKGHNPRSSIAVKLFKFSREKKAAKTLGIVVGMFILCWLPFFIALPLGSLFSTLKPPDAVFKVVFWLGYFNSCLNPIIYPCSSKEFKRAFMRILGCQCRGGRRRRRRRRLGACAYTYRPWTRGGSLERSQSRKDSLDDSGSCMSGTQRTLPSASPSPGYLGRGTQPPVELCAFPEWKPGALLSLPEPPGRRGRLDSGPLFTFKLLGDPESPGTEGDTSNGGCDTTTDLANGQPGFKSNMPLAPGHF
# T2 sequence (P23944 whole entry): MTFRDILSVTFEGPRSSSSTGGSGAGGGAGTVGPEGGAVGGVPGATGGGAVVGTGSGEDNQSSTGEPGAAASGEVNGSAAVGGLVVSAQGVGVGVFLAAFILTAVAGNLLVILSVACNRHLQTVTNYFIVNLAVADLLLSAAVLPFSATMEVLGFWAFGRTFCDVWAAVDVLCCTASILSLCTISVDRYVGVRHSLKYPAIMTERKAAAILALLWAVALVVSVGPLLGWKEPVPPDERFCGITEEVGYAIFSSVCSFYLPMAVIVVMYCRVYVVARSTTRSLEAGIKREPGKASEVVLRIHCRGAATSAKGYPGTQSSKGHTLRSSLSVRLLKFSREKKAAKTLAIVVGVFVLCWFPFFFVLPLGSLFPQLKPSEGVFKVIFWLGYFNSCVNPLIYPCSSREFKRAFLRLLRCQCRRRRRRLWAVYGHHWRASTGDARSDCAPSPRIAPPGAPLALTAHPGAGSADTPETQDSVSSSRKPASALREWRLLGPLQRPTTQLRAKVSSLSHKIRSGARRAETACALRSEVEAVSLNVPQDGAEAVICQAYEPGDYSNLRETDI
# T2 sequence (P43140 whole entry): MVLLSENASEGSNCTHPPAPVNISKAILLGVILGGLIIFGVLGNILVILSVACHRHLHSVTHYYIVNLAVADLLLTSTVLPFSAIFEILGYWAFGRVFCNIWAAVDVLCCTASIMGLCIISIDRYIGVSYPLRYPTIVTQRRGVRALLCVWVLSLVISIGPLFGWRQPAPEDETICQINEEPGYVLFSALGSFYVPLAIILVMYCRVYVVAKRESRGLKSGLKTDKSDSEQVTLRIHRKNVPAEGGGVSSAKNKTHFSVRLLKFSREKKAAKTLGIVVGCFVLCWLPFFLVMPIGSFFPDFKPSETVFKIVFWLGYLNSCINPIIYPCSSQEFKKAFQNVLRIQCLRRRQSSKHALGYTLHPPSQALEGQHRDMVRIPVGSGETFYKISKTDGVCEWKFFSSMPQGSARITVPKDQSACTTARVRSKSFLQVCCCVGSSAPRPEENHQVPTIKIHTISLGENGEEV
# How it was run: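 Functional antagonism was measured in isolated tissue. Dose ratios were taken at agonist EC50 values at three antagonist concentrations, each concentration tested five times. pA2 was derived from Schild plots constrained to slope -1 and is reported as mean ± SE of n experiments.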
# [3] = biological target: T3, Alpha-1D adrenergic receptor (Rattus norvegicus, UniProt P23944); experiment: Binding affinity towards Alpha-1D adrenergic receptor in rat brain using [3H]prazosin as radioligand; assay type: tissue-based
# T3 sequence (P23944 whole entry): T2 sequence (P23944 whole entry)
# [4] = biological target: T4, Alpha-1A adrenergic receptor (Rattus norvegicus, UniProt P43140); experiment: Binding affinity towards Alpha-1A adrenergic receptor in rat hippocampal membranes using [3H]prazosin as radioligand; assay type: cell membranes, Hippocampus
# T4 sequence (P43140 whole entry): T2 sequence (P43140 whole entry)
# How it was run: (§2)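 Native α1A site from rat hippocampus membranes pretreated with CEC, labelled with [3H]prazosin in competition binding. Mean ± SE of at least three separate experiments, each run in triplicate.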
# [5] = biological target: T5, Alpha-1A adrenergic receptor (Bos taurus, UniProt P18130); experiment: Binding affinity towards Alpha-1A adrenergic receptor in bovine brain using [3H]prazosin as radioligand
# T5 sequence (P18130 whole entry): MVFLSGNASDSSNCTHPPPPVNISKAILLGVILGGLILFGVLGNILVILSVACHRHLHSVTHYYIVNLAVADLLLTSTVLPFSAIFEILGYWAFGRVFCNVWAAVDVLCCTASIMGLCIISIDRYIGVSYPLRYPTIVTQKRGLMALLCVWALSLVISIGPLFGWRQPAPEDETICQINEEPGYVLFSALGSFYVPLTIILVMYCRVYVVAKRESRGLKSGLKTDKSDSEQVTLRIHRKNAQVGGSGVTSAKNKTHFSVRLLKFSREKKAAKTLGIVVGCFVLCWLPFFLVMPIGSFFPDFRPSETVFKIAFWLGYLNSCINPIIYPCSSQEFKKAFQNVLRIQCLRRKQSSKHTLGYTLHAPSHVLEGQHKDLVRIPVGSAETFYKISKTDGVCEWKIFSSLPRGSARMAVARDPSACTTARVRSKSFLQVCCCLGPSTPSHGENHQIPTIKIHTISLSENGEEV
# How it was run: (§3)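 Membranes (35-70 µg protein) from COS-7 cells transiently expressing bovine α1a, hamster α1b or rat α1d adrenoceptor. Incubated with 0.3-0.6 nM [3H]prazosin ± displacer in 50 mM Tris-HCl pH 7.4, 10 µM pargyline, 0.1% ascorbic acid, 30 min at 25 °C. Stopped with ice-cold buffer, then rapid filtration. Mean ± SE of ≥3 experiments in triplicate.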
# [6] = biological target: T6, Adrenergic receptor alpha-2 (Rattus norvegicus, UniProt P22086+P19328+P22909); experiment: (§4) Binding affinity towards Alpha-2 adrenergic receptor in rat cerebral cortex using [3H]rauwolscine as radioligand; assay type: tissue-based; how it was run: as §1
# T6 sequence (P22086 whole entry): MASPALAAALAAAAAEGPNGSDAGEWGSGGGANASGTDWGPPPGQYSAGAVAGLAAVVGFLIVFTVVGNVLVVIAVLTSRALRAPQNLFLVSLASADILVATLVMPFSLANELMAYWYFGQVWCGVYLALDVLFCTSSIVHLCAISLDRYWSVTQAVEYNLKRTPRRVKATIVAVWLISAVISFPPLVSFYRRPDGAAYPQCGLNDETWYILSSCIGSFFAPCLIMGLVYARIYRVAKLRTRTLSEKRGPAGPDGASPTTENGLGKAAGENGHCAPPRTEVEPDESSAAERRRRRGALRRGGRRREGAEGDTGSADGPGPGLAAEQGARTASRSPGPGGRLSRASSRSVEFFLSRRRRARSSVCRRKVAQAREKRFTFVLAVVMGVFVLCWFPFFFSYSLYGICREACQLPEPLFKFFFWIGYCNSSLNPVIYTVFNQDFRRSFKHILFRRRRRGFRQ
# T6 sequence (P19328 whole entry): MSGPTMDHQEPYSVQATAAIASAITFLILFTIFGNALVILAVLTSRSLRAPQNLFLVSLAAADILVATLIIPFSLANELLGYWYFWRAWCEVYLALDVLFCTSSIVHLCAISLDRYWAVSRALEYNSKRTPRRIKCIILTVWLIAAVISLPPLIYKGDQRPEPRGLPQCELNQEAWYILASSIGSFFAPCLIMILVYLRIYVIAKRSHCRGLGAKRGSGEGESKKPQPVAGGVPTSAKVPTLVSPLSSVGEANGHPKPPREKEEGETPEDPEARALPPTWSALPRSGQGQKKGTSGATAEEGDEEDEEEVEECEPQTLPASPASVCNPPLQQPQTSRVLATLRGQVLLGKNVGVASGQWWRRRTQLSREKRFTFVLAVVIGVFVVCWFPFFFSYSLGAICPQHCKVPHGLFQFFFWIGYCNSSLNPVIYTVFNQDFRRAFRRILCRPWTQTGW
# T6 sequence (P22909 whole entry): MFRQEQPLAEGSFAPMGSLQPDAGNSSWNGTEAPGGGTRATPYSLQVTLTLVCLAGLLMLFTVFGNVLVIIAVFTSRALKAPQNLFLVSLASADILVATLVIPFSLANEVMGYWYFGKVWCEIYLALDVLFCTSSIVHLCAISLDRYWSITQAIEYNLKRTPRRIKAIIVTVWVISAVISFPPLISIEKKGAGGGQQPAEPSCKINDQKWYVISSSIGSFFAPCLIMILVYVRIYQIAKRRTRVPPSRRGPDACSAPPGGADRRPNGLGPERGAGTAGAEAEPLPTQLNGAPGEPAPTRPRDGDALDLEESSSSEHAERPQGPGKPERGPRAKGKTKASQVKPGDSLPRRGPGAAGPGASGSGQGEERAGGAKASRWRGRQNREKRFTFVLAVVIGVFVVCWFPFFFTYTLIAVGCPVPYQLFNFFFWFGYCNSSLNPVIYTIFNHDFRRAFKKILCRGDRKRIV
# [7] = biological target: T2, Adrenergic receptor alpha-1; experiment: Binding affinity towards Alpha-1 adrenergic receptor in rat cerebral cortex using [3H]prazosin as radioligand; assay type: tissue-based; how it was run: as §1
# D(2) dopamine receptor [8] = biological target: T7, D(2) dopamine receptor (Rattus norvegicus, UniProt P61169); experiment: Binding affinity towards Dopamine receptor D2 in rat striatum using [3H]spiperone as radioligand; assay type: tissue-based; how it was run: as §1
# T7 sequence (P61169 whole entry): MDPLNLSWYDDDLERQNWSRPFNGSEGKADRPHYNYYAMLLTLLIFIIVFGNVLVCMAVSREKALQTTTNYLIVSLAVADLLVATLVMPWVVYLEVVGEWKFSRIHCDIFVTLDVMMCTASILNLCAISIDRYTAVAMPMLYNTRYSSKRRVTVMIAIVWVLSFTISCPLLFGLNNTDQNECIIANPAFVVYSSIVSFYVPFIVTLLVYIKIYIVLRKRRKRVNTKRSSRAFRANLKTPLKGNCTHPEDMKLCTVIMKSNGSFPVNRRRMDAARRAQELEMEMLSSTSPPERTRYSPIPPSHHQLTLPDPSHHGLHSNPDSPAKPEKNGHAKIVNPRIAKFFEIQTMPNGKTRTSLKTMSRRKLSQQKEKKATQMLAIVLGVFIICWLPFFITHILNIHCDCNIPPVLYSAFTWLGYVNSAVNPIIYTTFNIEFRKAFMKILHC
# [9] = biological target: T8, Adrenergic receptor alpha-2 (Rattus norvegicus) (UniProt P22086+P19328+P22909); conditions: Vas deferens
# [10] = biological target: T8, Adrenergic receptor alpha-2 (Rattus norvegicus); experiment: as §4; assay type: tissue-based; how it was run: as §1
# [11] = biological target: T4, Alpha-1A adrenergic receptor; experiment: Binding affinity towards Alpha-1A adrenergic receptor in rat hippocampus (+ 10 uM) […] membrane using [3H]prazosin as radioligand; assay type: tissue-based; how it was run: as §2
# [12] = biological target: T5, Alpha-1A adrenergic receptor; experiment: Binding affinity towards Alpha-1A adrenergic receptor in bovine brain using [3H]-prazosin as radioligand; how it was run: as §3
# [13] = biological target: T9, Alpha-1B adrenergic receptor (Rattus norvegicus, UniProt P15823); experiment: Binding affinity towards Alpha-1B adrenergic receptor in rat liver using [3H]prazosin as radioligand
# T9 sequence (P15823 whole entry): T2 sequence (P15823 whole entry)
# [14] = biological target: T8, Adrenergic receptor alpha-2 (Rattus norvegicus); conditions: Vas deferens; remark: listed apart in the source
# D(2) dopamine receptor [15] = biological target: T7, D(2) dopamine receptor; experiment: In vitro inhibitory activity against [3H]spiperone binding to Dopamine receptor D2
SMILES,Ki [1] [nM],pA2 [2],Ki [3] [nM],Ki [4] [nM],Ki [5] [nM],Ki [6] [nM],Ki [7] [nM],Ki (D(2) dopamine receptor [8]) [nM],-Log KB [9],Affinity [10] [µM],Ki [11] [nM],Ki [12] [nM],Ki [13] [nM],-Log KB [14],Ki (D(2) dopamine receptor [15]) [nM]
COc1cccc(OC)c1OCCNCC1COc2ccccc2O1 (stereo not given),7.26,9.13,6.26,1.29,0.62,14.72,8.72,123,6.29,–,–,–,–,–,–
COc1cccc(OC)c1OCCNCC1Oc2ccccc2OC1c1ccc(C)cc1 (racemic),606,8.67,11.8,–,–,–,17.03,–,–,3.5,5.32,0.91,103,< 5,82.3
COc1cccc(OC)c1OCCNC[C@@H]1Oc2ccccc2O[C@H]1c1ccc(C)cc1,889,8.92,6.57,1.76,0.35,4293,9.97,86.5,–,–,–,–,62.6,< 5,–
COC(=O)C1=C(C)NC(C)=C(C(=O)OCCCN2CCC(c3ccccc3)(c3ccccc3)CC2)[C@H]1c1cccc([N+](=O)[O-])c1 [NIGULDIPINE],–,–,–,–,–,1611,–,–,–,–,–,–,–,–,–
COc1cccc(OC)c1OCCNC[C@H]1Oc2ccccc2O[C@@H]1c1ccc(C)cc1,1260,7.59,191,40.3,8.34,2142,121.2,827,–,–,–,–,774,< 5,–
